Experimental data reported in ChEMBL document CHEMBL3865830, “Multifunctional diamine AGE/ALE inhibitors with potential therapeutical properties against Alzheimer's disease” (Eur J Med Chem, 2016).

Assays:
[1] = Reactive carbonyl species trapping activity of compound assessed as MGO adduct formation at 10 mM preincubated for 24 hrs with MGO measured after 24 hrs by LCMS analysis; type: physicochemical; details: 10000 µM
[2] = Metal chelating activity of compound assessed as compound-Cu2+ complex formation at 0.05 mM after 10 mins in presence of CuSO4.5H2O by complexometric indicator murexide based UV-Vis spectrophotometric analysis; type: physicochemical; details: 50 µM
How it was run: (§1)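 Compound (0.02-2 mM) incubated with CuSO4 (120 µM) for 10 min at rt, in 10 mM hexamine/HCl with 10 mM KCl (pH 5.0), or in buffer/MeOH 75:25 for poorly soluble compounds. Murexide added, 1 min more. The A485/A520 ratio gives free Cu2+ from a CuSO4 calibration curve (0-125 µM). % chelation is taken by difference from the no-compound control; triplicates.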

[3] = Metal chelating activity of compound assessed as compound-Cu2+ complex formation at 0.08 mM after 10 mins in presence of CuSO4.5H2O by complexometric indicator murexide based UV-Vis spectrophotometric analysis; type: physicochemical; details: 80 µM; how it was run: as §1
Rattus norvegicus = species: Rattus norvegicus; experiment: Cytotoxicity against rat […] PC12 cells assessed as reduction in cell viability at 10 to 100 uM after 24 hrs by WST8-based CCK8 assay; type: toxicity; details: pc-12, 24 h
How it was run: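 PC12 Adh cells (rat pheochromocytoma-derived) grown in F-12K with 2.5% FBS, 15% horse serum and pen/strep at 37 °C, 5% CO2. Seeded at 5×10^3 cells/well; treated at 80% confluency with 10 or 100 µM for 24 h. 10% DMSO served as positive cytotoxicity control. CCK-8 added for 1 h at 37 °C, absorbance read at 450 nm. Viability given as % of untreated cells; at least three experiments in triplicate.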

[4] = Reactive carbonyl species trapping activity of compound assessed as MDA adduct formation at 10 mM preincubated for 24 hrs with MDA measured after 5 hrs by LCMS analysis; type: physicochemical; details: 10000 µM
[5] = Reactive carbonyl species trapping activity of compound assessed as MGO adduct formation at 10 mM preincubated for 24 hrs with MGO measured after 5 hrs by LCMS analysis; type: physicochemical; details: 10000 µM
[6] = Metal chelating activity of compound assessed as compound-Cu2+ complex formation at 0.02 mM after 10 mins in presence of CuSO4.5H2O by complexometric indicator murexide based UV-Vis spectrophotometric analysis; type: physicochemical; details: 20 µM; how it was run: as §1
[7] = Antioxidant activity assessed as inhibition of AAPH-induced peroxyl radical generation measured as trolox equivalent at 10 uM preincubated for 30 mins followed by AAPH addition measured evey 60 secs for 60 cycles by ORAC-FL assay; type: functional; details: in the assay text read “90 secs” for “60 secs”
How it was run: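 Fluorescein (12 nM) preincubated with compound (1-20 µM) or Trolox standard (1-50 µM) in D-PBS, at least 30 min at 37 °C. Reaction started with AAPH (30 mM). Fluorescence (ex 485/em 520 nm) read every 90 s for 60 cycles. Net AUC is converted to Trolox equivalents via the Trolox calibration line. Values are reported at 10 µM, from at least three independent experiments in triplicate.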

[8] = Reactive carbonyl species trapping activity of compound assessed as MGO adduct formation at 10 mM preincubated for 24 hrs with MGO measured after 0.5 hrs by LCMS analysis; type: physicochemical; details: 10000 µM
[9] = Reactive carbonyl species trapping activity of compound assessed as MDA adduct formation at 10 mM preincubated for 24 hrs with MDA measured after 0.25 hrs by LCMS analysis; type: physicochemical; details: 10000 µM
[10] = Metal chelating activity of compound assessed as compound-Cu2+ complex formation at 1 mM after 10 mins in presence of CuSO4.5H2O by complexometric indicator murexide based UV-Vis spectrophotometric analysis; type: physicochemical; details: 1000 µM; how it was run: as §1
[11] = Metal chelating activity of compound assessed as compound-Cu2+ complex formation at 0.1 mM after 10 mins in presence of CuSO4.5H2O by complexometric indicator murexide based UV-Vis spectrophotometric analysis; type: physicochemical; details: 100 µM; how it was run: as §1
[12] = Reactive carbonyl species trapping activity of compound assessed as MDA adduct formation at 10 mM preincubated for 24 hrs with MDA measured after 1 hr by LCMS analysis; type: physicochemical; details: 10000 µM
[13] = Reactive carbonyl species trapping activity of compound assessed as MGO adduct formation at 10 mM preincubated for 24 hrs with MGO measured after 15 mins by LCMS analysis; type: physicochemical; details: 0.25 h, 10000 µM
[14] = Reactive carbonyl species trapping activity of compound assessed as MGO adduct formation at 10 mM preincubated for 24 hrs with MGO measured after 1 hr by LCMS analysis; type: physicochemical; details: 10000 µM
[15] = Metal chelating activity of compound assessed as compound-Cu2+ complex formation at 200 uM after 10 mins in presence of CuSO4.5H2O by complexometric indicator murexide based UV-Vis spectrophotometric analysis; type: physicochemical; how it was run: as §1
[16] = Reactive carbonyl species trapping activity of compound assessed as MDA adduct formation at 10 mM preincubated for 24 hrs with MDA measured after 24 hrs by LCMS analysis; type: physicochemical; details: 10000 µM
[17] = Metal chelating activity of compound assessed as compound-Cu2+ complex formation at 0.5 mM after 10 mins in presence of CuSO4.5H2O by complexometric indicator murexide based UV-Vis spectrophotometric analysis; type: physicochemical; details: 500 µM; how it was run: as §1
[18] = Reactive carbonyl species trapping activity of compound assessed as MGO adduct formation at 10 mM preincubated for 24 hrs with MGO measured after 0.25 hrs by LCMS analysis; type: physicochemical; details: 10000 µM
[19] = Metal chelating activity of compound assessed as compound-Cu2+ complex formation at 2 mM after 10 mins in presence of CuSO4.5H2O by complexometric indicator murexide based UV-Vis spectrophotometric analysis; type: physicochemical; details: 2000 µM; how it was run: as §1
[20] = Reactive carbonyl species trapping activity of compound assessed as MDA adduct formation at 10 mM preincubated for 24 hrs with MDA measured after 0.5 hrs by LCMS analysis; type: physicochemical; details: 10000 µM

SMILES | Activity [1] | Activity [2] | Activity [3] | Activity (Rattus norvegicus) | Activity [4] | Activity [5] | Activity [6] | Activity (umolequiv/umol) [7] | Activity [10] | Activity [11] | Activity [13] | Activity [14] | Activity [15] | Activity [16] | Activity [17] | Activity [18] | Activity [19] | further results
Cl.Cl.NCC(N)CC(=O)N1CCN(C(=O)CCn2cccc(O)c2=O)CC1 (stereo unspecified) | 99% | 18.5% | 27.53% | Toxic | 92% | 99% | 10.33% | 0.58 | 75.14% | 30.74% | 99% | 99% | 50.25% | 91% | 68.5% | 99% | 78.98% | Activity [8]: 97%; Activity [9]: 75%; Activity [12]: 87%
CCCCN1CCN(C(=O)C(N)CN)CC1.Cl.Cl (stereo unspecified) | 100% | 10.28% | 14.87% | – | 77% | 93% | 3.22% | – | 53.27% | 16.55% | 59% | 70% | 27.68% | 62% | 43.56% | 59% | 62.53% | Activity [20]: 65%; Activity [9]: 62%
Cc1c(C)c2c(c(C)c1O)CCC(C)(C(=O)O)O2 (stereo unspecified) | – | – | – | – | – | – | – | 1 | – | – | – | – | – | – | – | – | – | –
Cl.Cl.NCC(N)CCCCNC(=O)c1cc(O)c(O)c(O)c1 (stereo unspecified) | 95% | 31.34% | 50.28% | Non-Toxic | 87% | 89% | 14.24% | 2.59 | 93.82% | 61.98% | 90% | 93% | 87.39% | 81% | 93.72% | 90% | 88.48% | Activity [20]: 80%; Activity [12]: 84%
CC(C)(C)OC(=O)NCC(CCCCNC(=O)CCn1cccc(O)c1=O)NC(=O)OC(C)(C)C.Cl.Cl (stereo unspecified) | – | 19.87% | 30.19% | – | – | – | 11.08% | – | 89.96% | 34.48% | – | – | 54.61% | – | 76.54% | – | 94.72% | –
COc1cc(/C=C/C(=O)N2CCN(C(=O)CCC(N)CN)CC2)ccc1O.Cl.Cl (stereo unspecified) | – | 14.92% | 22.44% | Non-Toxic | – | – | 3.3% | 2.05 | 71.51% | 28.75% | – | – | 45.61% | – | 61.66% | – | 81.81% | –
NCCC(=O)N[C@@H](Cc1c[nH]cn1)C(=O)O | – | – | – | – | – | – | – | 0.08 | – | – | – | – | – | – | – | – | – | –
